CHO parental Ca: signal in parental CHO cells, OX1R antagonist counter-screen; AID 463079; parental CHO-K1, ATP-induced calcium, Fluo-8 fluorescence; inhibition, % at 5.6 µM; 330,000 compounds, 0.63% hits;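 active = inhibition above that plate's mean sample inhibition plus 3 SD, cut at about 26% in these data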;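 also: 0% = ATP-challenged DMSO wells and 100% = DMSO wells without ATP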
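Test system: untransfected parental CHO cell line. Compound: one dose, 5.6 µM nominal. Detection: intracellular calcium via Fluo-8 no-wash fluorescent dye. Measure: % inhibition. Benchmarks: ATP-challenged DMSO wells low, unchallenged DMSO wells high.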
TAAR1 antag: antagonists of human TAAR1. inhibition, % at 3 µM. Q96RJ0. AID 624466. 360,000 compounds, 1.5% hits. CHO RD-HGA16 TAAR1, Fluo-8 calcium fluorescence, antagonist;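 active = inhibition above a per-plate cutoff, the mean inhibition of test compounds on that plate plus 3 SD, cut at about 49% in these data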;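 also: 0% = DMSO plus EC80 beta-PEA response and 100% = DMSO alone without agonist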
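Assay system: RD-HGA16 CHO cells with stable hTAAR1 and Gα16 / Reagent: EC80 β-phenethylamine stimulus / Doses: 3 µM, single point / Timing: dye loading 75 min at 37 °C, then 30 min room temperature / Measured by: Fluo-8 intracellular calcium dye fluorescence, real-time kinetic reads / Controls: vehicle wells and EC80 agonist wells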
TAAR1 ag: human TAAR1 agonism; Q96RJ0; CHO RD-HGA16 TAAR1, Fluo-8 calcium fluorescence; vehicle wells 0%, saturating PEA agonist 100%; activation, % at 3 µM; 360,000 compounds, 0.99% hits; AID 624467;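 active = activation above the mean activation of all test compounds in the run plus 3 SD, cut at about 38% in these data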
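System: CHO RD-HGA16 cells carrying human TAAR1 plus Gα16; Incubation: 17-24 h seeding, 75 min 37 °C dye, 30 min RT; Measured by: Fluo-8 fluorescence, 5 s baseline then 140 s kinetic read; Control set: DMSO and PEA EC100; Replication: single well for each compound.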
OX1R antag-1: OX1R (human) antagonism; OX1R-expressing cells, FRET antagonist read-out; inhibition, % at 6.6 µM; 330,000 compounds, 1.8% hits; AID 485270; in the data active = inhibition mostly above about 38%, no sharp cut-off; inactive = mostly below about 40%;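 also: 0% = agonist challenge alone and 100% = reference antagonist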
Target sequence (O43613 whole entry, looked up): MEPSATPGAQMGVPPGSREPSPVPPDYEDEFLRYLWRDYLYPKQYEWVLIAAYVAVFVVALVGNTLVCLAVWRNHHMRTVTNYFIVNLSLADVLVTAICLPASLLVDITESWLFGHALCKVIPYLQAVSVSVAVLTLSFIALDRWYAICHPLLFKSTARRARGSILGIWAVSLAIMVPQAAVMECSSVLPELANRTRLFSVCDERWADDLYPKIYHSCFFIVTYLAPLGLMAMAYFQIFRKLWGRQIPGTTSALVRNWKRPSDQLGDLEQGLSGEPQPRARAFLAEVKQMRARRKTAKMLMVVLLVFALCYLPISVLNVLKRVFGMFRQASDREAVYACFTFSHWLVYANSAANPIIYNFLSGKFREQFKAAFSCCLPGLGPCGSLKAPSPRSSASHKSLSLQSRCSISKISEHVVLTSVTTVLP
OX1R antag-2: antagonists of human orexin 1 receptor | CHO/OX1R cells, Fluo-8 calcium fluorescence, orexin A | inhibition, % at 5 µM | 330,000 compounds, 0.43% hits | AID 434989;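 active = inhibition above its plate's threshold, mean inhibition of all tested compounds on the plate plus 3 SD, cut at about 37% in these data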;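 also: 0% = orexin A challenge wells and 100% = SB-334867-A antagonist wells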
Starred values were filed as active, the others as inactive; x = not tested or not shown. The list is not random: actives were taken first. Their share in the collection is about 4%.

SMILES | CHO parental Ca | TAAR1 antag | TAAR1 ag | OX1R antag-1 | OX1R antag-2
Cc1cc2c(cc1S(=O)(=O)NCc1ccc(N(C)C)cc1)OCC(=O)N2 | -15 | -4 | 2 | 10 | -18
O=C(Nc1ncc([N+](=O)[O-])s1)c1cccs1 | 2 | -9 | 7 | 75* | 7
Cc1nn(-c2ccccc2)c(N2CCCC2)c1/C=N/NC(=O)c1cc(-c2cccnc2)nc2ccccc12 | -21 | 51* | 10 | 12 | -4
Cc1ccccc1CCNC(=O)CCn1ccc2cc(S(=O)(=O)N3CCCC3)ccc21 | -23 | -3 | 44* | 8 | -20
COc1ccc(OC)c(NC(=O)COC(=O)CCNc2ccccc2OC)c1 | -14 | -17 | 0 | 55* | -4
CC(C)(C)[C@H]1COC(=O)[C@@H](Cc2ccc(F)cc2)C/C=C\C[C@@H](CC(=O)N[C@@H](CO)Cc2ccccc2)C(=O)N1 | -34 | 58* | 22 | 62* | 43
O=C(N=C1N=C2C=CC(Br)=CN2Cc2ccccc21)c1ccc([N+](=O)[O-])cc1[N+](=O)[O-] | -3 | -42 | -3 | 45* | -18
Clc1ccc(Cn2ncc3c(N4CCCCC4)ncnc32)c(Cl)c1 | -10 | 78* | 36 | 27 | -16
Cc1cc(C(F)(F)F)n2[nH]c(=O)c(N=Nc3ccccc3)c2n1 | -5 | -1 | 1 | 14 | -12
COc1cccc(C(CC(=O)Nc2cccc3ccccc23)NC(=O)c2ccccc2)c1 (stereo not drawn) | -2 | 16 | 2 | 35* | -15
Cc1ccc(S(=O)(=O)N2CCN(C(=O)c3c(C)nn(-c4ccccc4)c3Cl)CC2)cc1 | -14 | 36 | 6 | 7 | -23
Cn1cccc1/C=N/n1c(-c2ccc(Cl)cc2)n[nH]c1=S | -12 | -6 | 22 | 43 | -8
O=C(Nc1c2ccccc2nc2ccccc12)C(Cl)(Cl)Cl | 1 | x | x | 69* | 1
COc1ccc(C2=Cc3ccc(OC(C)=O)cc3OC2)cc1 | x | -14 | 4 | x | x
Cc1cc2c3c([nH]c2cc1S(=O)(=O)N1CCC2(CC1)OCCO2)CC(C)(C)CC3=O | -24 | 2 | 1 | 0 | -16
O=C(CN1C(=O)S/C(=C/c2ccncc2)C1=O)Nc1ccccc1 | -2 | -2 | 3 | 64* | -7
O=C(Nc1ccncc1)c1ccc(-c2ccccc2)cc1 | 58* | 16 | 8 | 46 | 47*
CCCOc1cc(N(CC)CC)ccc1/C=C(/C#N)c1nc2ccc(C)cc2[nH]1 | 75* | 77* | 41* | 16 | 118*
O=C(N=Nc1c(O)[nH]c2ccccc12)c1cc(NS(=O)(=O)c2cccs2)cc(NS(=O)(=O)c2cccs2)c1 | 10 | -12 | 0 | 14 | -1
COc1cc(CNc2ccc3[nH]c(=O)[nH]c3c2)cc(Br)c1OCC(=O)NC(C)(C)C | -11 | -14 | 6 | 10 | -12
COc1ccccc1NC(=O)COC(=O)[C@@H]1CCCN1C(=O)c1cccs1 | -18 | -11 | 1 | 20 | -15
CCOc1ccc(C(=O)NC(C(=O)NCCc2ccc(OC(F)F)cc2)C(C)C)cc1 (stereo not drawn) | -30 | -21 | -3 | 11 | -48
CC(C)CCOc1ccc(Cl)cc1CN1CCOCC1 | -24 | 45 | 39* | 12 | -32
COc1ccnc(Oc2ccccc2)c1C(=O)N/C=N/OCc1ccccc1 | -22 | 32 | 17 | 8 | -13
O=C(CSc1ncccn1)N/N=C/c1cccc([N+](=O)[O-])c1 | 8 | -1 | 2 | 72* | -10
SMILES | CHO parental Ca | TAAR1 antag | TAAR1 ag | OX1R antag-1 | OX1R antag-2
C=CCOc1ccc(/C=C2\SC(=Nc3cccnc3)NC2=O)cc1 | -13 | 32 | 3 | 12 | 11
CC1Cc2ccccc2N1C(=O)COC(=O)c1ccco1 (stereo not drawn) | x | -16 | 6 | x | x
CCN(C(=O)CN1C(=O)S/C(=C\c2ccc(F)cc2)C1=O)C1CCS(=O)(=O)C1 (stereo not drawn) | -6 | -5 | 0 | 41* | -20
Cc1nc2ccc(N=NC3=C(O)CC(C)(C)CC3=O)cc2s1 | -8 | -15 | 4 | 62* | 11
CN(CC(=O)NCc1cccs1)S(=O)(=O)c1cccc2nsnc12 | -1 | -5 | 6 | 51* | -11
Cc1cccc(N(CC(=O)NCc2ccc3c(c2)OCO3)C(=O)CCC(=O)Nc2ccccn2)c1C | x | 52* | 19 | x | x
COc1ccc(/C=N/Nc2ncccc2[N+](=O)[O-])c(OC)c1 | -13 | 0 | 0 | 50* | -7
Cc1ccc(C)c(CC(=O)N2CCCC(c3cc(C(=O)NCc4cccnc4)no3)C2)c1 (stereo not drawn) | x | -7 | 1 | x | x
COc1ccc(NC(=O)c2ccc(=O)[nH]c2)cc1S(=O)(=O)N1CCOCC1 | x | -26 | 1 | x | x
CC12CCC(c3c(C(=O)Nc4nccs4)nn(-c4ccccc4)c31)C2(C)C (stereo not drawn) | -26 | 5 | 10 | 20 | 0
COc1ccc(C(CCNCc2ccccc2)c2ccc(F)cc2)cc1 (stereo not drawn) | -17 | 19 | 25 | 2 | -39
CCCC[C@@]1(C2CCCC2)Cc2cc(OCC(=O)O)c(Cl)c(Cl)c2C1=O | -17 | -10 | -1 | 43* | -9
Cc1cc2c(cc1C)NC(CC(=O)NCc1ccccc1)C(=O)N2 (stereo not drawn) | -14 | 3 | 4 | 35* | 2
C#C[C@]1(O)CC[C@H]2[C@@H]3CCC4=CC(=O)CC[C@@H]4[C@H]3CC[C@@]21C | -16 | 16 | 8 | 9 | -12
O=C1NC[C@H](CCCCN2C[C@H](Cc3ccc(O)cc3)N(CCc3ccc(O)cc3)C(=O)C2=O)N(CCc2ccc(O)cc2)C1=O | x | 14 | 1 | x | x
Cc1c(C(=O)NC(=S)Nc2ccc(NC(=O)c3cccs3)cc2)cccc1[N+](=O)[O-] | 16 | 68* | 9 | 62 | 17
Cc1nn(-c2ccccc2)c(Cl)c1/C=N/NC(=O)OC(C)(C)C | -2 | 54* | 13 | 7 | 8
COc1cc(C(=O)Nc2nccs2)c(Br)c(OC)c1OC | -21 | 51* | 16 | 12 | -17
c1ccc(Cn2cc(CCOCc3ccccn3)c3ccccc32)cc1 | x | -27 | -1 | x | x
COC(=O)c1ccc2nc(-c3ccco3)c(Cc3ccc(OC)cc3C)n2c1 | x | -17 | 0 | x | x
CCCCCCSc1cccc(-c2nc3ccccn3c2NCc2ccccc2)c1 | 28 | 44 | 6 | 15 | -7
COCc1[nH]nc2c1C(c1ccc(F)cc1)N(c1ccc(OC)cc1)C2=O (stereo not drawn) | x | -27 | 2 | x | x
COc1ccc(-c2ccc3[nH]c4c(c3c2)CCN2C(=O)[C@@H]([C@H](C)O)[C@@H](N(C)C(=O)Nc3ccc(F)cc3)C[C@@H]42)cc1 | x | 49* | 7 | x | x
CN(C)c1cccc(C(=O)OCC(=O)Nc2ccccc2-c2ccccc2)c1 | -8 | 6 | 0 | 33 | -4
Nc1ccccc1SC1CC(=O)N(c2ccc(Cl)c(Cl)c2)C1=O (stereo not drawn) | 34* | 59* | 19 | 7 | 24
O=C1[C@H]2[C@@H](C3CC3)N3C(=O)CN(Cc4ccccn4)C(=O)[C@@]3(Cc3ccccc3)[C@H]2C(=O)N1c1ccccc1 | -10 | 5 | 2 | 15 | -15
COc1ccc(C(=O)CCc2ccccc2)cc1 | -9 | 2 | 3 | -8 | -8
Cc1ccccc1NS(=O)(=O)c1cc(C(=O)NCc2ccco2)ccc1C | -17 | -1 | 2 | 13 | -11

Compound activity as filed in PubChem.
